According to ChEMBL document CHEMBL1140829, “1-Aminoindanes as novel motif with potential atypical antipsychotic properties” (Bioorg Med Chem Lett, 2008):
pKi: −log10 of the molar value.

What was measured:
[1] = target: T1, 5-hydroxytryptamine receptor 1A (Homo sapiens, UniProt P08908); assay: (§1) Displacement of [3H]8OHDPAT from human 5HT1A receptor
T1 sequence (P08908 whole entry): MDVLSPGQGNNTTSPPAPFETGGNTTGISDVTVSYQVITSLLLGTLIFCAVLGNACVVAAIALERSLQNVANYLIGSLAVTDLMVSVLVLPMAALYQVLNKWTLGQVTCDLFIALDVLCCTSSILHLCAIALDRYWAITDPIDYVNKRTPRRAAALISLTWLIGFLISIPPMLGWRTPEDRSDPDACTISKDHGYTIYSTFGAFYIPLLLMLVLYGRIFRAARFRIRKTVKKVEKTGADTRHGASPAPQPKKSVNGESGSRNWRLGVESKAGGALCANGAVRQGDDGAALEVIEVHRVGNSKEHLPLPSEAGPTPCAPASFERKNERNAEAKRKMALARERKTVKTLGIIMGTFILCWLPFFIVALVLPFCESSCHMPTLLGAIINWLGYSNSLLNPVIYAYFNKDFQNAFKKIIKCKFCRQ
Outline: (§2)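 Radioligand competition binding on cloned human receptor membranes: [3H]8-OH-DPAT for 5-HT1A; CHO-cell D2L membranes with [3H]spiperone. Membranes plus radioligand with or without varying compound concentrations. Bound and free separated by vacuum filtration; bound counted by liquid scintillation. Concentration–percent inhibition of specific binding fit by nonlinear regression to IC50.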

[2] = target: T2, Alpha-1A adrenergic receptor (Rattus norvegicus, UniProt P43140); assay: Displacement of [3H]prazosin from rat adrenergic alpha1A receptor expressed in fibroblast cells; format: cell-based
T2 sequence (P43140 whole entry): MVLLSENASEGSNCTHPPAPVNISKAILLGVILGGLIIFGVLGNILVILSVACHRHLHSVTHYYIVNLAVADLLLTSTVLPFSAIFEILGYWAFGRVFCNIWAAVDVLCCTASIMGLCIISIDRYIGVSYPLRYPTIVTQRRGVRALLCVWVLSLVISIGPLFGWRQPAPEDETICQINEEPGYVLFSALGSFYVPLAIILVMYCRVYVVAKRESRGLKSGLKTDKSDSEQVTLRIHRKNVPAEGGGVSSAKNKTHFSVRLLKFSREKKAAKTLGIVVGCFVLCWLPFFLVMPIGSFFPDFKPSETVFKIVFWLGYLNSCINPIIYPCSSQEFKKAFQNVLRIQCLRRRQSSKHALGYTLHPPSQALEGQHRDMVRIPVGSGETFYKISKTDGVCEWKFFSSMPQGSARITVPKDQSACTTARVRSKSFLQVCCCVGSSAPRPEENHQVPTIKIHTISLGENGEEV
Outline: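 Cloned rat alpha1a receptor in fibroblast cell membranes; [3H]prazosin as radioligand, incubated with or without a range of compound concentrations. Filtration under vacuum removed free label; bound measured by liquid scintillation counting. Percent inhibition of specific binding vs concentration fit by nonlinear regression for IC50.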

[3] = target: Voltage-gated inwardly rectifying potassium channel KCNH2 (Homo sapiens, UniProt Q12809); assay: Displacement of [3H]dofetilide from human ERG channel expressed in HEK293 cells; format: cell-based
Chain of Voltage-gated inwardly rectifying potassium channel KCNH2 (Q12809 whole entry): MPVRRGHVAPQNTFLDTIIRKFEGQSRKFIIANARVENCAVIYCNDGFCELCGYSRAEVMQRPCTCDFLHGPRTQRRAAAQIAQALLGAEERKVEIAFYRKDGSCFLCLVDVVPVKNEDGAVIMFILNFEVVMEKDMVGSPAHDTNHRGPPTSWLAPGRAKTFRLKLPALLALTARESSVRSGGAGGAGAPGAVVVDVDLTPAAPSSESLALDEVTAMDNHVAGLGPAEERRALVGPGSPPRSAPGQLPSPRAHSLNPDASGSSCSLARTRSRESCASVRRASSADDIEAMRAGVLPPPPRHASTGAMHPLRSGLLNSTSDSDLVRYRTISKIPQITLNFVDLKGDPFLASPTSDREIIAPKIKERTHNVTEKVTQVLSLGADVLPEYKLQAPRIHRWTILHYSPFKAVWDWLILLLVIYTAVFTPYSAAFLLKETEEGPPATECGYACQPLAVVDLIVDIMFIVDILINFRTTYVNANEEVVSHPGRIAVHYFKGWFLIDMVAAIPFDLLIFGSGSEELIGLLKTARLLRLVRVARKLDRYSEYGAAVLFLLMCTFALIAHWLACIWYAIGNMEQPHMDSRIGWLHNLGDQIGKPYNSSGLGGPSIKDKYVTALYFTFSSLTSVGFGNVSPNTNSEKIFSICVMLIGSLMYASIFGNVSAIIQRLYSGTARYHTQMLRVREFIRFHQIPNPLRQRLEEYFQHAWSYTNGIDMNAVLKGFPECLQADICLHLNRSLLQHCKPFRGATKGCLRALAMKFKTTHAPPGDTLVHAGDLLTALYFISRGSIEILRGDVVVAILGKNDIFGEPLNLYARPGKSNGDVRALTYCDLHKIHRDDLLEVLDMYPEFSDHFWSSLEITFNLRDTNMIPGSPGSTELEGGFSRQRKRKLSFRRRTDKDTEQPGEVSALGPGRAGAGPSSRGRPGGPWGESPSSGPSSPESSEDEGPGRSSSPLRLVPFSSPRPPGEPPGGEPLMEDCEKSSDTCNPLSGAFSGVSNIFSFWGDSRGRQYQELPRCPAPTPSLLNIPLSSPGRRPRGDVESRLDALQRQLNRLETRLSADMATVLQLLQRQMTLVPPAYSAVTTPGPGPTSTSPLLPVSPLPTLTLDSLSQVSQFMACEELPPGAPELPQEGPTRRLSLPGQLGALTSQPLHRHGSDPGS

[4] = target: 5-hydroxytryptamine receptor 2A (Homo sapiens, UniProt P28223); assay: Displacement of [3H]ketanserin from human 5HT2A receptor expressed in Swiss 3T3 cells; format: cell-based
Chain of 5-hydroxytryptamine receptor 2A (P28223 whole entry): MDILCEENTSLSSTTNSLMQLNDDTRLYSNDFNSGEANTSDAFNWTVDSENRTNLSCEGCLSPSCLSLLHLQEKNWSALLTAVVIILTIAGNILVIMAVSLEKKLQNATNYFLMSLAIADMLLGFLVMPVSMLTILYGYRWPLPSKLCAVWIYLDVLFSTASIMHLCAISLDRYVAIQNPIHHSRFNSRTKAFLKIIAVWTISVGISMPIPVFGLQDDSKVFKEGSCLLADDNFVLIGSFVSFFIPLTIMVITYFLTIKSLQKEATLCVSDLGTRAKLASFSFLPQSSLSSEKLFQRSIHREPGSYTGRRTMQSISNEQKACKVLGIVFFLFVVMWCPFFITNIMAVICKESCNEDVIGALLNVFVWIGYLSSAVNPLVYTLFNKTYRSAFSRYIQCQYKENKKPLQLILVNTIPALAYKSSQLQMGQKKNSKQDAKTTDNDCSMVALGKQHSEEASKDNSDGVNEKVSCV
Outline: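 Membranes from Swiss 3T3 cells expressing human 5-HT2A, labeled with [3H]ketanserin, incubated with or without varying compound concentrations. Vacuum filtration separated unbound label; bound label read by liquid scintillation. IC50 from nonlinear-regression fit of concentration vs percent inhibition of specific binding. Ki reported as geometric mean of at least three experiments.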

[5] = target: T3, 5-hydroxytryptamine receptor 1A (Homo sapiens) (UniProt P08908); assay: as §1; outline: as §2
T3 sequence (whole entry): T1 sequence (P08908 whole entry)

D(2) dopamine receptor [6] = target: T4, D(2) dopamine receptor (Homo sapiens, UniProt P14416); assay: Displacement of [3H]spiperone from human D2L receptor expressed in CHO cells; format: cell-based; outline: as §2
T4 sequence (P14416 whole entry): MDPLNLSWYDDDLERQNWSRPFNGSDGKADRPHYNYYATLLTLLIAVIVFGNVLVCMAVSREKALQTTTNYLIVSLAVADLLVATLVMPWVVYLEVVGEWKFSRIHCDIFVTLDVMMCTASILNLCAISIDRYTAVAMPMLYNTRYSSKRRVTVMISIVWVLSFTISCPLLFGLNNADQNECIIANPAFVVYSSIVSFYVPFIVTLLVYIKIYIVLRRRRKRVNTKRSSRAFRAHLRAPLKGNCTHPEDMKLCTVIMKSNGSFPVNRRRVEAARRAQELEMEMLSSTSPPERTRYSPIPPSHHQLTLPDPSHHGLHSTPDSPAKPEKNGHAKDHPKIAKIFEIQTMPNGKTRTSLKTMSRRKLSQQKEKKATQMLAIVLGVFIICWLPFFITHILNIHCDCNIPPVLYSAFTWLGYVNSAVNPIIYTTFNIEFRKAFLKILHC

D(2) dopamine receptor [7] = target: T4, D(2) dopamine receptor; assay: Displacement of [3H]spiperone from human D2L receptor expressed in CHO cells at 100 nM; format: cell-based

Structure (SMILES) | pKi [1] | pKi [2] | pKi [4] | Intrinsic activity [5] | pKi (D(2) dopamine receptor [6]) | Activity (D(2) dopamine receptor [7]) | pKi [3] | Activity ([3]; human, hek293)
O=C(NC1CCc2cc(CCN3CCN(c4nsc5ccccc45)CC3)ccc21)c1cccnc1 (centres undefined) | 8.11 | 7.76 | 9.17 | 60% | 8.30 | – | 6.69 | –
O=C(NC1CCc2ccc(CCN3CCN(c4nsc5ccccc45)CC3)cc21)c1ccccc1 (centres undefined) | 7.38 | 7.96 | 8.32 | – | 7.66 | – | – | –
O=C(NC1CCc2ccc(CCN3CCN(c4nsc5ccccc45)CC3)cc21)C1CC1 (centres undefined) | 7.92 | 8.65 | 9.52 | 60% | 7.68 | – | 7.46 | –
O=C(NC1CCc2ccc(CCN3CCN(c4nsc5ccccc45)CC3)cc21)c1ccc(Cl)cc1 (centres undefined) | 7.25 | 8.25 | 10.00 | 60% | 8.30 | – | 6.78 | –
O=C(Cc1ccccc1)NC1CCc2ccc(CCN3CCN(c4nsc5ccccc45)CC3)cc21 (centres undefined) | 7.68 | 8.28 | 10.40 | 60% | 7.59 | – | – | –
CC(C)C(=O)NC1CCc2ccc(CCN3CCN(c4nsc5ccccc45)CC3)cc21 (centres undefined) | 7.92 | 8.44 | 9.12 | – | 7.17 | – | 6.56 | –
O=C(NC1CCc2cc(CCN3CCN(c4nsc5ccccc45)CC3)ccc21)C1CC1 (centres undefined) | 8.70 | 9.14 | 9.35 | – | – | 27% | 6.86 | –
O=C(NC1CCc2ccc(CCN3CCN(c4nsc5ccccc45)CC3)cc21)c1ccco1 (centres undefined) | 8.10 | 8.86 | 9.26 | – | 8.30 | – | 7.46 | –
O=C1Cc2cc(CCN3CCN(c4nsc5ccccc45)CC3)c(Cl)cc2N1 [ZIPRASIDONE] | 8.40 | 9.30 | – | – | – | – | – | Not Active
CCCC(=O)NC1CCc2ccc(CCN3CCN(c4nsc5ccccc45)CC3)cc21 (centres undefined) | 8.26 | 8.40 | 9.35 | 60% | 7.57 | – | – | –
O=C(CCc1ccccc1)NC1CCc2ccc(CCN3CCN(c4nsc5ccccc45)CC3)cc21 (centres undefined) | 7.43 | 7.99 | 9.02 | 60% | 7.48 | – | – | –

More lines, in order of rising pKi [1], values ahead:

pKi [1] | pKi [2] | pKi [4] | Intrinsic activity [5] | pKi (D(2) dopamine receptor [6]) | Activity (D(2) dopamine receptor [7]) | Structure (SMILES) | pKi [3] | Activity ([3]; human, hek293)
7.18 | 7.99 | 8.61 | – | 8.22 | – | O=C(NC1CCc2ccc(CCN3CCN(c4nsc5ccccc45)CC3)cc21)c1ccc(F)cc1 (centres undefined) | 7.11 | –
7.55 | 7.87 | 8.52 | – | 7.82 | – | Cc1ccc(C(=O)NC2CCc3ccc(CCN4CCN(c5nsc6ccccc56)CC4)cc32)cc1 (centres undefined) | 6.71 | –
8.11 | 7.81 | 8.78 | 60% | 8.00 | – | O=C(NC1CCc2cc(CCN3CCN(c4nsc5ccccc45)CC3)ccc21)c1ccc(F)cc1 (centres undefined) | 6.87 | –
8.12 | 8.87 | 11.00 | 60% | 7.66 | – | CC(=O)NC1CCc2ccc(CCN3CCN(c4nsc5ccccc45)CC3)cc21 (centres undefined) | 6.05 | –
8.19 | 8.73 | 10.10 | – | – | – | O=C(NC1CCc2ccc(CCN3CCN(c4nsc5ccccc45)CC3)cc21)c1ccno1 (centres undefined) | 6.82 | –
8.30 | 8.52 | 11.00 | – | 7.47 | – | CCC(=O)NC1CCc2ccc(CCN3CCN(c4nsc5ccccc45)CC3)cc21 (centres undefined) | 6.79 | –
8.31 | 8.72 | – | – | 8.00 | – | O=C(NC1CCc2ccc(CCN3CCN(c4nsc5ccccc45)CC3)cc21)C(F)(F)F (centres undefined) | 7.00 | –
8.35 | 8.48 | 9.02 | – | 8.22 | – | O=C(NC1CCc2ccc(CCN3CCN(c4nsc5ccccc45)CC3)cc21)c1cccnc1 (centres undefined) | 6.45 | –
8.70 | 9.35 | 9.60 | 60% | – | 21% | CCC(=O)NC1CCc2cc(CCN3CCN(c4nsc5ccccc45)CC3)ccc21 (centres undefined) | 6.74 | –
8.70 | 8.57 | 10.05 | 60% | 7.68 | – | NC1CCc2ccc(CCN3CCN(c4nsc5ccccc45)CC3)cc21 (centres undefined) | 6.21 | –
8.70 | 9.05 | 9.30 | 60% | – | 21% | CCCC(=O)NC1CCc2cc(CCN3CCN(c4nsc5ccccc45)CC3)ccc21 (centres undefined) | 6.57 | –
8.96 | 8.50 | 9.48 | 60% | 7.82 | – | CC(=O)NC1CCc2cc(CCN3CCN(c4nsc5ccccc45)CC3)ccc21 (centres undefined) | 5.66 | –
9.00 | 9.52 | 9.82 | 60% | 8.10 | – | O=C(NC1CCc2cc(CCN3CCN(c4nsc5ccccc45)CC3)ccc21)C(F)(F)F (centres undefined) | – | –
9.00 | 9.31 | 9.19 | – | – | 17% | CC(C)C(=O)NC1CCc2cc(CCN3CCN(c4nsc5ccccc45)CC3)ccc21 (centres undefined) | 6.66 | –
